This note sets out measurements from ChEMBL document CHEMBL4477209, “Indole-2-carboxamide-based MmpL3 Inhibitors Show Exceptional Antitubercular Activity in an Animal Model of Tuberculosis Infection” (J Med Chem, 2016).

For data set [1], the system named is Mycobacterium tuberculosis. In words: Inhibition of MmpL3 in clinical isolates of drug sensitive Mycobacterium tuberculosis V4207 after 7 to 14 days by alamar blue assay. A general note: Alamar Blue is a resazurin reagent that responds to reducing activity.
In data set [2] the test system is Vero. In words: Cytotoxicity against african green monkey Vero cells. The format is cell-based. As to conditions: Chlorocebus sabaeus; call rule not given here.
The nature of data set [3]: Selectivity index, ratio of IC50 for african green monkey Vero cells to MIC for clinical isolates of Mycobacterium tuberculosis. In kind it is toxicity. As to conditions: read-out: Selectivity Index.
A short description of data set [4]: Stability in human hepatocytes assessed as compound remaining at 1 uM after 2 hrs. As to conditions: read-out: Stability. In kind it is ADME, cell-based, Hepatocyte. In a few lines:
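Hepatocytes from human, mouse, rat or dog incubated with 1 μM starting concentration for 2 h; percent of parent compound remaining.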

A short description of data set [5]: Stability in human liver microsomes assessed as compound remaining at 3 uM after 1 hr. The format is ADME, Microsome. As to conditions: read-out: Stability. In a few lines: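 Human liver microsomes incubated with 3 μM starting concentration for 1 h; percent of compound remaining.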
Background: Liver microsomes are vesicles of endoplasmic reticulum, rich in cytochrome P450 enzymes.

For data set [6], the target named is Cytochrome P450 2C9 (Homo sapiens, UniProt P11712). In words: Inhibition of CYP2C9 (unknown origin). In kind it is ADME.
Sequence of Cytochrome P450 2C9 (P11712 whole entry): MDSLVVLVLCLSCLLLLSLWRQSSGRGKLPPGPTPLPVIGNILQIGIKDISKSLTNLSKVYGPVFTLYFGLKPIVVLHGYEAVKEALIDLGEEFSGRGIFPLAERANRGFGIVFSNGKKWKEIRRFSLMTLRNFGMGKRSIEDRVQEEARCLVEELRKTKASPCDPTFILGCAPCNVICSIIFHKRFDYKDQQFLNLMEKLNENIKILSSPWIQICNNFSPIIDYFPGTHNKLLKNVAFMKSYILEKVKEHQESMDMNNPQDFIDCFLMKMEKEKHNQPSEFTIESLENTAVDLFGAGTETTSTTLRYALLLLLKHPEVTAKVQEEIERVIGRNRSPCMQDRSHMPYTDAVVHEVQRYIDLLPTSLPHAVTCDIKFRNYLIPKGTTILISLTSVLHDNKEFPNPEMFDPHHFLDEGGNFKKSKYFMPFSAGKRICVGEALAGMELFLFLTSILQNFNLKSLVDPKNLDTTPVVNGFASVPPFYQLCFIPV
In data set [7] the target is T1, Aryl hydrocarbon receptor (Homo sapiens, UniProt P35869).
T1 sequence (P35869 whole entry): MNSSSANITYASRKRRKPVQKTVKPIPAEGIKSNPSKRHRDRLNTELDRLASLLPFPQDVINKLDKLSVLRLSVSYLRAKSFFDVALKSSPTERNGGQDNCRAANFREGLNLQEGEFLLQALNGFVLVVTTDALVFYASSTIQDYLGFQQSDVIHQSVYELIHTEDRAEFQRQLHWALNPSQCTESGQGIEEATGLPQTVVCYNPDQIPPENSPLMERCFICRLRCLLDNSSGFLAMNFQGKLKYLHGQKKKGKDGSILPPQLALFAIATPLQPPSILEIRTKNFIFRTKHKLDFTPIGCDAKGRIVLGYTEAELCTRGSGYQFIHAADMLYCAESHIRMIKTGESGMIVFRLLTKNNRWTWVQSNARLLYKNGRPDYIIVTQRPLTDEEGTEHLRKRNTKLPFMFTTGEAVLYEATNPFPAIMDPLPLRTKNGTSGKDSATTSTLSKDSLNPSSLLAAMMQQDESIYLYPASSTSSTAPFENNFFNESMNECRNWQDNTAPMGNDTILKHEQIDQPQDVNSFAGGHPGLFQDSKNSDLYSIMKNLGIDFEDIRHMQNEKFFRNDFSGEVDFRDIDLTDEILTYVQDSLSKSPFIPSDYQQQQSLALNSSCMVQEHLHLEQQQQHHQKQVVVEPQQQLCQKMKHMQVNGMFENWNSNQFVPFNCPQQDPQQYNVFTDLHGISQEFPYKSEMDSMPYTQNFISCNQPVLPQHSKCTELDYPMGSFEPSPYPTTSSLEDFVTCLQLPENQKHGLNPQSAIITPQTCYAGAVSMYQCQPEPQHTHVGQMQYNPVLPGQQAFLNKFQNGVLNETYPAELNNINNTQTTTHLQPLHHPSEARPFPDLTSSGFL
In words: Transactivation of AhR (unknown origin) assessed as upregulation of CYP1A2 at 3 to 8 microg/ml. The format is ADME. In a few lines:
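Nuclear receptor reporter-gene induction assay, with reporters coupled to PXR, CAR or AhR. Compound was tested at 0.1–1, 3 and 8 μg/mL. Positive controls were rifampin for PXR, CITCO for CAR and 3-methylcholanthrene for AhR.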

The nature of data set [8]: Mutagenicity in Salmonella typhimurium TA100. The format is toxicity. Conditions: salmonella enterica subsp. enterica serovar typhimurium.
Data set [9] can be described thus: Mutagenicity in Salmonella typhimurium TA1535. In kind it is toxicity. Conditions: salmonella enterica subsp. enterica serovar typhimurium.
Data set [10] can be described thus: AUMClast in BALB/c mouse lung at 100 mg/kg administered via oral gavage after 0.25 to 24 hrs by LC-MS analysis. In kind it is ADME, organism-based. Conditions: in vivo. In a few lines: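 Female BALB/c mice (20 g), single oral gavage dose of 100 mg/kg. Cardiac blood and lungs taken at 0, 0.25, 0.5, 1, 2, 4, 8 and 24 h (n = 3 per time point). Plasma separated by centrifugation; lungs bead-beaten in water and supernatant recovered. Drug quantified by LC-MS/MS against an indole-2-carboxamide internal standard. Parameters derived by noncompartmental analysis.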

The subject of data set [11] is Mycobacterium tuberculosis. As to the kind of experiment: Antimycobacterial activity against Mycobacterium tuberculosis H37Rv infected in BALB/c mouse model assessed as reduction in CFU counts in lung at 100 mg/kg administered daily via oral gavage for 5 days per week measured after 14 days post dosage relative to control. The format is functional. In a few lines: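 Female BALB/c mice, 4-6 weeks old, aerosol-infected with H37Rv (about 10^3 CFU); five mice taken on day 1 for lung implantation CFU. From day 1, 12.5, 25, 50 or 100 mg/kg in 0.5% carboxymethylcellulose by daily oral gavage, 5 days/week. Ethambutol 100 mg/kg as positive control, untreated infected mice as negative, 5 mice per group. Lung homogenates plated on 7H11 selective agar on days 14 and 28.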

Data set [12] concerns Mycobacterium tuberculosis. In words: Antimycobacterial activity against Mycobacterium tuberculosis H37Rv infected in BALB/c mouse model assessed as reduction in CFU counts in lung at 200 mg/kg administered daily via oral gavage for 5 days per week measured after 28 days post dosage relative to control. The format is functional. In a few lines: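 Bactericidal-dose model in aerosol-infected BALB/c mice given 25, 50, 100 or 200 mg/kg orally in 0.5% carboxymethylcellulose in water for 4 weeks. Lung CFU compared with the count at treatment initiation; survival also recorded.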

For data set [13], the system named is Mycobacterium tuberculosis. In words: Antimycobacterial activity against Mycobacterium tuberculosis H37Rv assessed as growth inhibition at 0.0313 times MIC after 7 to 14 days in presence of 0.5 times MIC of rifampin by alamar blue assay based by Bliss synergy model analysis. The format is functional. In a few lines: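 Checkerboard of 2-fold dilutions, 4.0 to 0.0313 × MIC of each drug combined with rifampin. M. tuberculosis H37Rv at 1 × 10^4 CFU per well in 200 μL. Single-drug, blank and full-growth controls included. alamarBlue read-out, percent inhibition calculated. Bliss independence applied to wells below 1 × MIC; Δfaxy > 0 taken as synergy, < 0 as antagonism.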

A short description of data set [14]: Oral bioavailability in BALB/c mouse at 100 mg/kg administered for 30 to 120 mins followed by Mycobacterium tuberculosis H37Rv addition to compound treated serum incubated for 7 days by alamar blue reagent based serum inhibition titration assay. The format is ADME, organism-based. Conditions: in vivo. In a few lines: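 Six-week-old female BALB/c mice (20 g) given one oral dose as suspension in 0.5% CMC in water; isoniazid 10 mg/kg as positive control, vehicle as negative. Serum collected at 30, 60 and 120 min, pooled from three mice per time point, 2-fold serially diluted. 10^4 CFU H37Rv added per well, 7 days at 37 °C. alamarBlue added for 16−18 h, fluorescence read at Ex544/Em590 and plotted against serum titration.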

Values after ≈ are worked out from the molar mass of the structure shown.

Usually IC50 stands for the concentration at which inhibition is half-maximal. In the case of `C[C@@H]1[C@H]2C[C@@H](C[C@H]1NC(=O)c1cc3c(F)cc(F)cc3[nH]1)C2(C)C`, in [1], the MIC came to 23 µM (≈ 7.65 µg/mL). The same compound had an IC50 in data set [2] not below 192 µM. Further, in [3], the selectivity ratio is not below 16000. Moreover, the remaining at 2 h, 1 µM in [4] came to 52%. Besides, in data set [5], the remaining at 1 h, 3 µM was determined as 69.5%. In addition, the “inhibition (INH)” value in data set [6] is recorded as -5.2%. For the same compound, the Activity entry in [7] was “Active”; in data set [8], “Non-Toxic”; in data set [9] it was “Non-Toxic”; in [11] it was 1.71 log10CFU; in data set [12] it was 0.6 log10CFU. The AUMClast in [10] is given as 433 hr2.ug/g. Also, the “growth inhibition (GI)” value in [13] was 90.5%. In addition, the Drug uptake entry in data set [14] was “Active”.
